Measured values published in ChEMBL document CHEMBL1143767, “Identification, biological activity, and mechanism of the anti-ischemic quinolone analog” (2007).
Converted amounts (≈) assume the structure as drawn.

Assays:
SH-SY5Y [1] = assay: Cell viability of human SH-SY5Y cells at 0.1 uM after 24 hrs by MTS assay; type: functional
Procedure, shortened: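 SH-SY5Y cells were grown in 1:1 EMEM/F12K with 10% heat-inactivated FBS at 37 °C and 5% CO₂. One day after plating, cells were pretreated with compound for 2 h, then exposed to hydrogen peroxide for 24 h. MTS reagent was added for 3 h at 37 °C and OD read at 490 nm. Viability is % of control, from at least two independent experiments in triplicate.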

Rattus norvegicus [2] = assay: Antiischemic effect in Sprague-Dawley rat focal ischemic sroke model assessed as reduction of infract size in brain at 0.01 mg/kg, ip after 24 hrs under pre-ischemic conditions; type: functional; parameters: scale not given: the % may be the effect or the level left; details: route intraperitoneal
Procedure, shortened: (§1)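 Rat MCAO with 2 h ischemia and 22 h reperfusion, pre-ischemic regimen. Compound was given ip three times: 3 h and 1 h before, and 1 h after, MCA occlusion. Brains were removed 24 h after ischemia, cut into seven slices, and stained with TTC. Infarct volume was measured by computer-assisted planimetry and expressed as % reduction versus vehicle-treated rats.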

SH-SY5Y [3] = assay: Enhancement of cell viability of human SH-SY5Y cells at 0.1 uM after 24 hrs by MTS assay relative to control; type: functional
Procedure, shortened: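 SH-SY5Y neuroblastoma cells were grown in 1:1 EMEM/F12K with 10% heat-inactivated FBS at 37 °C, 5% CO2. After 1 day, cells were pretreated with compound at 0.1 µM for 2 h, then exposed to 200 µM H2O2 for 24 h. Viability was read by MTS (3 h, 37 °C, OD 490 nm) as a percentage of control. At least two independent experiments, each in triplicate.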

Enterococcus faecalis = assay: Antibacterial activity against Enterococcus faecalis ATCC 29212 after 16 to 18 hrs by agar dilution method; type: functional
Procedure, shortened: (§2)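 Agar dilution MIC following CLSI guidance. E. faecalis was grown on Brain–Heart Infusion agar and the other strains on Mueller Hinton agar. Compounds were diluted in DMSO or 0.1 M NaOH in twofold steps to give final concentrations of 0.06–128 µg/mL. Inocula of 10^4 cfu/spot were incubated 16–18 h at 36 °C in ambient air. MIC was taken as the lowest concentration preventing visible growth.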

Staphylococcus aureus = assay: Antibacterial activity against Staphylococcus aureus ATCC 25923 after 16 to 18 hrs by agar dilution method; type: functional; procedure, shortened: as §2
[4] = tested on: Staphylococcus epidermidis; assay: Antibacterial activity against Staphylococcus epidermidis ATCC 12228 after 16 to 18 hrs by agar dilution method; type: functional; procedure, shortened: as §2
Rattus norvegicus [5] = assay: Cardioprotective effect in Sprague-Dawley rat myocardial infarction model assessed as reduction of infract size in heart at 0.01 mg/kg, ip; type: functional; parameters: scale not given: the % may be the effect or the level left; details: route intraperitoneal
Procedure, shortened: (§3)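 Male Sprague–Dawley rats (260–290 g) were anesthetized with ketamine ([…]) and xylazine (5 mg/kg). A single ip dose was given 1 h before regional myocardial ischemia (30 min), followed by 3 h reperfusion. After 1% Evans blue, the left ventricle was cut into two slices and stained with TTC. Infarct size was expressed as % of area at risk versus vehicle, using Student's t-test (P < 0.05).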

Rattus norvegicus [6] = assay: Cardioprotective effect in Sprague-Dawley rat myocardial infarction model assessed as reduction of infract area in heart at 0.01 mg/kg, ip; type: functional; parameters: scale not given: the % may be the effect or the level left; details: route intraperitoneal; procedure, shortened: as §3
Enterobacter cloacae = assay: Antibacterial activity against Enterobacter cloacae ATCC 13047 after 16 to 18 hrs by agar dilution method; type: functional
Serratia marcescens = assay: Antibacterial activity against Serratia marcescens ATCC 27117 after 16 to 18 hrs by agar dilution method; type: functional
Procedure, shortened: (§4)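 Agar dilution MIC per CLSI on Mueller Hinton agar. Stocks were diluted in DMSO or 0.1 M NaOH as a twofold series, with final concentrations 0.06–128. Plates were spotted at 10⁴ cfu/spot and incubated in ambient air at 36 °C for 16–18 h. MIC was the lowest concentration that prevented visible growth.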

Rattus norvegicus [7] = assay: Cardioprotective effect in Sprague-Dawley rat myocardial infarction model assessed as reduction of infract size in heart at 0.001 mg/kg, ip; type: functional; parameters: scale not given: the % may be the effect or the level left; details: route intraperitoneal; procedure, shortened: as §3
Escherichia coli = assay: Antibacterial activity against Escherichia coli ATCC 25922 after 16 to 18 hrs by agar dilution method; type: functional; procedure, shortened: as §2
Rattus norvegicus [8] = assay: Antiischemic effect in Sprague-Dawley rat focal ischemic sroke model assessed as reduction of infract size in brain at 0.001 mg/kg, ip after 24 hrs under pre-ischemic conditions; type: functional; parameters: scale not given: the % may be the effect or the level left; details: route intraperitoneal; procedure, shortened: as §1
Rattus norvegicus [9] = assay: Antiischemic effect in Sprague-Dawley […] sroke model assessed as reduction of infract size in brain at 0.1 mg/kg, ip after 24 hrs under pre-ischemic conditions; type: functional; parameters: scale not given: the % may be the effect or the level left; details: route intraperitoneal; procedure, shortened: as §1
Rattus norvegicus [10] = assay: Antiischemic effect in Sprague-Dawley rat focal ischemic sroke model assessed as reduction of infract size in brain at 0.01 mg/kg, ip after 24 hrs under post-ischemic conditions; parameters: scale not given: the % may be the effect or the level left; details: route intraperitoneal
Rattus norvegicus [11] = assay: Cardioprotective effect in Sprague-Dawley rat myocardial infarction model assessed as reduction of infract area in heart at 0.1 mg/kg, ip; type: functional; parameters: scale not given: the % may be the effect or the level left; details: route intraperitoneal; procedure, shortened: as §3
Rattus norvegicus [12] = assay: Cardioprotective effect in Sprague-Dawley rat myocardial infarction model assessed as reduction of infract area in heart at 0.001 mg/kg, ip; type: functional; parameters: scale not given: the % may be the effect or the level left; details: route intraperitoneal; procedure, shortened: as §3
Bacillus subtilis = assay: Antimicrobial activity against Bacillus subtilis ATCC 6633 after 16 to 18 hrs by agar dilution method; type: functional; procedure, shortened: as §4

SMILES | Activity (SH-SY5Y [1]) | MIC (Enterococcus faecalis) | MIC (Staphylococcus aureus) | MIC [4] | MIC (Serratia marcescens) | MIC (Bacillus subtilis) | further results
O=C(O)c1cn(C2CC2)c2cc(N3CCNCC3)c(F)cc2c1=S | 27.1% | – | – | – | – | – | –
O=C(O)c1cn(C2CC2)c2ccc(F)cc2c1=O | 45.1% | – | – | – | – | – | –
O=C(O)c1cn(C2CC2)c2cc(N3CCNCC3)ccc2c1=O | 61.7% | 64 µg/mL (≈ 204 µM) | 32 µg/mL (≈ 102 µM) | 16 µg/mL (≈ 51.1 µM) | 4 µg/mL (≈ 12.8 µM) | 8 µg/mL (≈ 25.5 µM) | Activity (Rattus norvegicus [2]): 32.1%; Activity (SH-SY5Y [3]): 42%; Activity (Rattus norvegicus [5]): 26.6%; Activity (Rattus norvegicus [6]): 53.1%; MIC (Enterobacter cloacae): 1 µg/mL (≈ 3.19 µM); Activity (Rattus norvegicus [7]): 14.2%; MIC (Escherichia coli): 0.5 µg/mL (≈ 1.6 µM); Activity (Rattus norvegicus [8]): 9.6%; Activity (Rattus norvegicus [9]): 5.3%; Activity (Rattus norvegicus [10]): 8.9%; Activity (Rattus norvegicus [11]): 78.3%; Activity (Rattus norvegicus [12]): 62.1%
Cc1c(C(=O)O)c(=O)c2cc(F)c(N3CCNCC3)cc2n1C1CC1 | 49.9% | – | – | – | – | – | –
O=C(O)c1cn(C2CC2)c2cc(N3CCCCC3)c(F)cc2c1=O | 44.1% | – | – | – | – | – | –
O=C(O)c1cn(C2CC2)c2ccccc2c1=O | 39% | – | – | – | – | – | –
O=C(O)c1cn(C2CC2)c2cc(C3CCNCC3)c(F)cc2c1=O | 42.4% | – | – | – | – | – | –
O=C(O)c1cn(C2CC2)c2cc(N3CCNCC3)c(F)cc2c1=O [CIPROFLOXACIN] | 46.5% | 2 µg/mL (≈ 6.04 µM) | 2 µg/mL (≈ 6.04 µM) | 1 µg/mL (≈ 3.02 µM) | 0.125 µg/mL (≈ 0.377 µM) | 1 µg/mL (≈ 3.02 µM) | –
O=c1ccn(C2CC2)c2cc(N3CCNCC3)c(F)cc12 | 57.4% | 8 µg/mL (≈ 27.8 µM) | 16 µg/mL (≈ 55.7 µM) | 8 µg/mL (≈ 27.8 µM) | 1 µg/mL (≈ 3.48 µM) | 8 µg/mL (≈ 27.8 µM) | Activity (SH-SY5Y [3]): 33%; MIC (Enterobacter cloacae): 0.5 µg/mL (≈ 1.74 µM); MIC (Escherichia coli): < 0.12 µg/mL
